From ChEMBL document CHEMBL3792386, “Design, Synthesis, and Biological Evaluation of Novel Selenium (Se-NSAID) Molecules as Anticancer Agents” (J Med Chem, 2016)
Activity calls are given as the source filed them. No cut-off for these calls is given here.

Tests used:
HCT-116 [1] = assay: Cytotoxicity against human HCT116 cells assessed as reduction in cell viability after 48 hrs MTT assay; format: functional, cell-based
Outline: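 Cells (HCT116, nHDF in serum-free fibroblast medium with growth kit, or MEFs) exposed to increasing compound concentrations for 48 h at 37 °C. Viability read by MTT: 3000 cells/well, triplicate, MTT 3 h before end, formazan in DMSO, absorbance 570/630 nm. Mean ± SD.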

HCT-116 [2] = assay: Induction of apoptosis in human HCT116 cells assessed as live cells at 10 uM after 24 hrs by annexin V/7-ADD staining-based flow cytometry (reference value: 90.05%); format: functional
HCT-116 [3] = assay: Induction of ROS generation in human HCT116 cells at 10 uM after 24 hrs by flow cytometry (reference value: 12.42%); format: functional
HCT-116 [4] = assay: Effect on cell cycle in human HCT116 cells assessed as inhibition of cyclin E1 expression at 1 to 10 uM after 24 hrs by Western blot method; format: functional, cell-based
Outline: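 CRC cells treated at indicated doses for 24 h. Whole-cell lysates made in RIPA buffer with protease and phosphatase inhibitors and cleared at 15,000 rpm for 10 min. Resolved on 4-12% gels, transferred to PVDF, probed for cell-cycle proteins, detected by ECL. Membranes stripped for sequential probing.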

[5] = Antiproliferative activity against human DU145 cells assessed as reduction in cell viability after 24 hrs by MTT assay; format: functional, cell-based; conditions: DU-145, 24 h
Outline: (§1)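 3000 cells/well incubated in triplicate with serial concentrations of compound for 24, 48 or 72 h at 37 °C. MTT (5.0 mg/mL solution) added 3 h before the end. Formazan dissolved in DMSO, absorbance read at 570 and 630 nm. Viability normalised to vehicle control. IC50 from non-linear regression (variable slope), mean ± SD of triplicates.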

HepG2 [6] = assay: Antiproliferative activity against human HepG2 cells assessed as reduction in cell viability after 24 hrs by MTT assay; format: functional, cell-based; conditions: HepG2, 24 h; outline: as §1
UACC-903 [7] = assay: Antiproliferative activity against human UACC-903 cells assessed as reduction in cell viability after 24 hrs by MTT assay; format: functional, cell-based; conditions: UACC-903, 24 h; outline: as §1
HCT-116 [8] = assay: Induction of apoptosis in human HCT116 cells assessed as late apoptotic cells at 5 uM after 24 hrs by annexin V/7-ADD staining-based flow cytometry (reference value: 1.65%); format: functional
HepG2 [9] = assay: Antiproliferative activity against human HepG2 cells assessed as reduction in cell viability after 72 hrs by MTT assay; format: functional, cell-based; conditions: HepG2, 72 h; outline: as §1
HCT-116 [10] = assay: Induction of apoptosis in human HCT116 cells assessed as early apoptotic cells at 5 uM after 24 hrs by annexin V/7-ADD staining-based flow cytometry (reference value: 5.20%); format: functional
HCT-116 [11] = assay: Induction of apoptosis in human HCT116 cells assessed as live cells at 10 uM after 24 hrs by 7-ADD and caspase 3/7 activity-based flow cytometry (reference value: 92.60%); format: functional
RKO = assay: Antiproliferative activity against human RKO cells assessed as reduction in cell viability after 48 hrs by MTT assay; format: functional, cell-based; outline: as §1
HT-29 [12] = assay: Antiproliferative activity against human HT-29 cells assessed as reduction in cell viability after 48 hrs by MTT assay; format: functional, cell-based; conditions: HT-29, 48 h; outline: as §1
HCT-116 [13] = assay: Induction of apoptosis in human HCT116 cells assessed as early apoptotic cells at 10 uM after 24 hrs by annexin V/7-ADD staining-based flow cytometry (reference value: 5.20%); format: functional
HCT-116 [14] = assay: Induction of cell cycle arrest in human HCT116 cells assessed as accumulation at S phase at 5 uM after 12 hrs by propidium iodide staining-based flow cytometry (reference value: 55%); format: functional
HCT-116 [15] = assay: Induction of apoptosis in human HCT116 cells assessed as live cells at 2.5 uM after 24 hrs by 7-ADD and caspase 3/7 activity-based flow cytometry (reference value: 92.60%); format: functional
[16] = Antiproliferative activity against human HCT116 cells assessed as reduction in cell viability after 48 hrs by MTT assay; format: functional, cell-based; conditions: HCT-116, 48 h; outline: as §1
HCT-116 [17] = assay: Induction of apoptosis in human HCT116 cells assessed as early apoptotic cells at 2.5 uM after 24 hrs by 7-ADD and caspase 3/7 activity-based flow cytometry (reference value: 2.45%); format: functional
UACC-903 [18] = assay: Potency index, ratio IC50 of selecoxib-1-GSH to IC50 of compound for human UACC-903 cells after 48 and 72 hrs; format: functional
NCI-H460 = assay: Antiproliferative activity against human NCI-H460 cells assessed as reduction in cell viability after 72 hrs by MTT assay; format: functional, cell-based; conditions: NCI-H460, 72 h; outline: as §1
UACC-903 [19] = assay: Antiproliferative activity against human UACC-903 cells assessed as reduction in cell viability after 72 hrs by MTT assay; format: functional, cell-based; conditions: UACC-903, 72 h; outline: as §1
HCT-116 [20] = assay: Induction of ROS generation in human HCT116 cells at 5 uM after 3 hrs by flow cytometry (reference value: 8.06%); format: functional
HCT-116 [21] = assay: Induction of cell cycle arrest in human HCT116 cells assessed as accumulation at G1 phase at 5 uM after 12 hrs by propidium iodide staining-based flow cytometry (reference value: 35%); format: functional
HepG2 [22] = assay: Antiproliferative activity against human HepG2 cells assessed as reduction in cell viability after 48 hrs by MTT assay; format: functional, cell-based; conditions: HepG2, 48 h; outline: as §1
HCT-116 [23] = assay: Induction of apoptosis in human HCT116 cells assessed as dead cells at 10 uM after 24 hrs by annexin V/7-ADD staining-based flow cytometry (reference value: 3.10%); format: functional
HCT-116 [24] = assay: Induction of cell cycle arrest in human HCT116 cells assessed as reduction of G2/M phase at 5 uM after 24 hrs by propidium iodide staining-based flow cytometry (reference value: 24%); format: functional; parameters: scale not given: the % may be the effect or the level left
[25] = Antiproliferative activity against human HCT116 cells assessed as reduction in cell viability after 72 hrs by MTT assay; format: functional, cell-based; conditions: HCT-116, 72 h; outline: as §1
HCT-116 [26] = assay: Induction of apoptosis in human HCT116 cells assessed as dead cells at 10 uM after 24 hrs by 7-ADD and caspase 3/7 activity-based flow cytometry (reference value: 3.25%); format: functional
HCT-116 [27] = assay: Induction of apoptosis in human HCT116 cells assessed as dead cells at 2.5 uM after 24 hrs by annexin V/7-ADD staining-based flow cytometry (reference value: 3.10%); format: functional
HCT-116 [28] = assay: Induction of apoptosis in human HCT116 cells assessed as late apoptotic cells at 2.5 uM after 24 hrs by 7-ADD and caspase 3/7 activity-based flow cytometry (reference value: 1.70%); format: functional
[29] = Antiproliferative activity against human SKOV3 cells assessed as reduction in cell viability after 48 hrs by MTT assay; format: functional, cell-based; conditions: SK-OV-3, 48 h; outline: as §1
HCT-116 [30] = assay: Induction of apoptosis in human HCT116 cells assessed as live cells at 5 uM after 24 hrs by annexin V/7-ADD staining-based flow cytometry (reference value: 90.05%); format: functional
[31] = Antiproliferative activity against human PANC1 cells assessed as reduction in cell viability after 48 hrs by MTT assay; format: functional, cell-based; conditions: PANC-1, 48 h; outline: as §1
HT-29 [32] = assay: Antiproliferative activity against human HT-29 cells assessed as reduction in cell viability after 24 hrs by MTT assay; format: functional, cell-based; conditions: HT-29, 24 h; outline: as §1

With `CC(=O)Oc1ccccc1C(=O)NCC[Se]C#N` the Activity (HCT-116 [1]) was “Active”, the Activity (HCT-116 [2]) was 14.45% and the Activity (HCT-116 [3]) was 80.54%. The inhibition (HCT-116 [4]) was “Active”, the IC50 [5] was 8.2 µM and the IC50 (HepG2 [6]) was 16 µM. The IC50 (UACC-903 [7]) was 24.3 µM, the Activity (HCT-116 [8]) was 31.35% and the IC50 (HepG2 [9]) was 4.3 µM. For the same compound, the Activity (HCT-116 [10]) was 36.15%, the Activity (HCT-116 [11]) was 13.25% and the IC50 (RKO) was 2200 nM. It also gave an IC50 (HT-29 [12]) of 2100 nM, an Activity (HCT-116 [13]) of 32.4% and an Activity (HCT-116 [14]) of 14%. For the same compound, the Activity (HCT-116 [15]) was 60.4%, the IC50 [16] was 2500 nM and the Activity (HCT-116 [17]) was 28.45%. For the same compound, the “Ratio IC50” value (UACC-903 [18]) was “>=5”, the IC50 (NCI-H460) was 1300 nM and the IC50 (UACC-903 [19]) was 2900 nM. The Activity (HCT-116 [20]) was 9.16%, the Activity (HCT-116 [21]) was 62% and the IC50 (HepG2 [22]) was 5 µM. For the same compound, the Activity (HCT-116 [23]) was 1.6%, the Activity (HCT-116 [24]) was 19% and the IC50 [25] was 2100 nM. It also gave an Activity (HCT-116 [26]) of 2.25%, an Activity (HCT-116 [27]) of 1.25% and an Activity (HCT-116 [28]) of 9.05%. The IC50 [29] was 5.3 µM, the Activity (HCT-116 [30]) was 31.2% and the IC50 [31] was 2100 nM. For the same compound, the IC50 (HT-29 [32]) was 3.4 µM.
